BindingDB's records for doi:10.1016/j.ejmech.2020.112417 (University of Houston, 2020)

Biological target: Nucleotide-binding oligomerization domain-containing protein 2 (Homo sapiens, UniProt Q9HC29)
Test: Inhibition of human NOD2 expressed in HEK293 cells coexpressing NFkappaB-SEAP reporter measured after 7 to 9 hrs by HEKBIue reporter assay
Method in brief: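 IC50 values reported as the mean of two or three determinations ± standard deviation.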

Nucleotide-binding oligomerization domain-containing protein 2, sequence (Q9HC29 whole entry, the tested form may be a part): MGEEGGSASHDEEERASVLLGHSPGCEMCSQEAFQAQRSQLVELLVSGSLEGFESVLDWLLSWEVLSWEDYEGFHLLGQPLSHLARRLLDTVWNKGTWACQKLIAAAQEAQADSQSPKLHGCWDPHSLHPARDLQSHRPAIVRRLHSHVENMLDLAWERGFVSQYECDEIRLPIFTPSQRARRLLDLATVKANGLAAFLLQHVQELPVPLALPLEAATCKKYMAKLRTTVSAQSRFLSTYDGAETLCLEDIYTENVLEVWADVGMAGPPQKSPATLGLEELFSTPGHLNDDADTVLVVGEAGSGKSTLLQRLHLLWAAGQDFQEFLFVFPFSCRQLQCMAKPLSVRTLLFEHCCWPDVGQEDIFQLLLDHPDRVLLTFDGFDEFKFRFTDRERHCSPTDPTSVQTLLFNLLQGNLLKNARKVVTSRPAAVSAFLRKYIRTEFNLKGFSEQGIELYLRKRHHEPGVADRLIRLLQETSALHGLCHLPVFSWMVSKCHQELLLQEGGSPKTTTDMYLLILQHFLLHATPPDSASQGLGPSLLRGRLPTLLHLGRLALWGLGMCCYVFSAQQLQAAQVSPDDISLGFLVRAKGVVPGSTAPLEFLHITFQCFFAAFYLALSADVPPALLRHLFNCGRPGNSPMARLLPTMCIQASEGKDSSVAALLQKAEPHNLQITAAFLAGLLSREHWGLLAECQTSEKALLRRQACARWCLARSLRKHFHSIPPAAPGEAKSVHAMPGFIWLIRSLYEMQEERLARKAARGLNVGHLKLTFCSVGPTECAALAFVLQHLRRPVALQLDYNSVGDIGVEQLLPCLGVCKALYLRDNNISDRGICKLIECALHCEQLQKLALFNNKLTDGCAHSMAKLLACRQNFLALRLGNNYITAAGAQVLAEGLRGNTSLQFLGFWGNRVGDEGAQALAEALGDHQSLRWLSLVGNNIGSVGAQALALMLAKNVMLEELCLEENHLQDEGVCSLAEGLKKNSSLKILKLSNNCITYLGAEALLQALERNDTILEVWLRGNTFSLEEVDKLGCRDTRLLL

IC50	Compound
3.71 µM	COc1cc(NS(C)(=O)=O)cc(-c2cc(-c3ccc(N4CCNCC4)cc3)cnc2C)c1
5.24 µM	CCS(=O)(=O)Nc1cc(OC)cc(-c2cc(-c3ccc(N4CCNCC4)cc3)cnc2C)c1
2.67 µM	CCCS(=O)(=O)Nc1cc(OC)cc(-c2cc(-c3ccc(N4CCNCC4)cc3)cnc2C)c1
0.523 µM	COc1cc(NS(=O)(=O)C(C)C)cc(-c2cc(-c3ccc(N4CCNCC4)cc3)cnc2C)c1
0.39 µM	COc1cc(NS(C)(=O)=O)cc(-c2cc(-c3ccc(N4CCNCC4)cc3)cnc2N)c1
0.243 µM	CCCS(=O)(=O)Nc1cc(OC)cc(-c2cc(-c3ccc(N4CCNCC4)cc3)cnc2N)c1
0.121 µM	COc1cc(NS(=O)(=O)C(C)C)cc(-c2cc(-c3ccc(N4CCNCC4)cc3)cnc2N)c1
0.053 µM	COc1cc(NS(=O)(=O)c2ccccc2)cc(-c2cc(-c3ccc(N4CCNCC4)cc3)cnc2N)c1
0.046 µM	CCOc1cc(NS(=O)(=O)C(C)C)cc(-c2cc(-c3ccc(N4CCNCC4)cc3)cnc2N)c1
0.323 µM	CC(C)Oc1cc(NS(=O)(=O)C(C)C)cc(-c2cc(-c3ccc(N4CCNCC4)cc3)cnc2N)c1
0.42 µM	CCCS(=O)(=O)Nc1cc(-c2cc(-c3ccc(N4CCNCC4)cc3)cnc2N)ccc1OC
> 5 µM	CCCS(=O)(=O)Nc1cc(-c2cc(-c3ccc(N4CCNCC4)cc3)cnc2N)ccc1O
1.06 µM	CCCS(=O)(=O)Nc1cc(-c2cc(-c3ccc(N4CCNCC4)cc3)cnc2N)ccc1C
0.001 µM	CCCS(=O)(=O)Nc1cc(-c2cc(-c3ccc(N4CCNCC4)cc3)cnc2N)cc(OC)c1OC
2.46 µM	CCCS(=O)(=O)Nc1cc(-c2cc(-c3ccc(N4CCNCC4)cc3)cnc2N)cc2c1OCCO2
0.129 µM	CCCS(=O)(=O)Nc1cc(-c2cc(-c3ccc(N4CCNCC4)cc3)cnc2N)cc(C)c1OC
0.026 µM	CCCS(=O)(=O)Nc1cc(-c2cc(-c3ccc(N4CCNCC4)cc3)cnc2N)cc(F)c1OC
0.046 µM	CCCS(=O)(=O)Nc1cc(-c2cc(-c3ccc(N4CCNCC4)cc3)cnc2N)cc(Cl)c1OC
0.595 µM	COc1cc(-c2cc(-c3ccc(N4CCNCC4)cc3)cnc2N)cc(F)c1OC
1.29 µM	CCCS(=O)(=O)NCc1cc(-c2cc(-c3ccc(N4CCNCC4)cc3)cnc2N)ccc1OC
2.43 µM	CCCS(=O)(=O)N1CCc2ccc(-c3cc(-c4ccc(N5CCNCC5)cc4)cnc3N)cc21
1.01 µM	CCCS(=O)(=O)N1CCOc2ccc(-c3cc(-c4ccc(N5CCNCC5)cc4)cnc3N)cc21
0.352 µM	CCCS(=O)(=O)Nc1cc(-c2cncc(-c3ccc(N4CCNCC4)cc3)c2)cc(F)c1OC
2.56 µM	CCCS(=O)(=O)Nc1cc(-c2cc(-c3ccc(N4CCNCC4)cc3)cnc2C)cc(F)c1OC
2.66 µM	CCCS(=O)(=O)Nc1cc(-c2cc(-c3cccc(S(C)(=O)=O)c3)cnc2N)ccc1OC
0.016 µM	CCCS(=O)(=O)Nc1cc(-c2cc(-c3cccc(N4CCNCC4)c3)cnc2N)cc(F)c1OC
3.35 µM	CCCS(=O)(=O)Nc1cc(-c2cc(-c3ccc(N4CCNCC4)cc3)cnc2N)cc(OC)c1C
2.94 µM	CCCS(=O)(=O)Nc1ccc(-c2cc(-c3ccc(N4CCNCC4)cc3)cnc2C)cc1OC
